According to ChEMBL document CHEMBL1155380, “Synthesis and characterization of a novel iNOS/Akt inhibitor Se,Se'-1,4-phenylenebis(1,2-ethanediyl)bisisoselenourea (PBISe)--against colon cancer” (Bioorg Med Chem Lett, 2010):
Active and inactive are the calls of the source. No cut-off for these calls is given here.

Tests used:
[1] = test system: SW480; experiment: Ratio of IC50 for human SW480 cells to IC50 for human FF2441 cells
Method in brief: (§1)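 Colon adenocarcinoma lines (Caco-2, HT-29, HCT-116, SW-480) were grown in Advanced DMEM with 10% heat-treated FBS and L-glutamine, or in RPMI-1640 with 10% FBS. They were exposed to PBS vehicle or graded compound (10–100 μM, or 1.6–50 μM) for 72 h, and viability was read by MTS. FF2441 normal fibroblasts were tested by a similar MTS procedure. IC50 was fitted from dose-response curves.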

[2] = test system: Caco-2; experiment: Antitumor activity against human Caco-2 cells after 72 hrs by MTS assay; assay type: functional, cell-based; details: Caco-2, 72 h
Method in brief: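 Cells plated at 5×10^3 per well for 24 h, then exposed to PBS vehicle or increasing compound concentrations for 72 h. Viable cells were quantified by MTS and expressed as a percentage of the PBS-treated control. IC50 was fitted from dose-response curves, from at least three independent experiments, and reported with standard error.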

[3] = test system: HCT-116; experiment: Antitumor activity against human HCT116 cells after 72 hrs by MTS assay; assay type: functional, cell-based; details: HCT-116, 72 h
Method in brief: (§2)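 Colon adenocarcinoma cells (Advanced DMEM with 2 mM L-glutamine and 10% heat-treated FBS, or RPMI-1640 with 10% FBS) exposed to increasing concentrations (10–100 μM, or 1.6–50 μM) for 72 h. Viable cells quantified by MTS. IC50 from dose-response curves, at least three independent experiments.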

[4] = Selectivity ratio of IC50 for human HCT116 cells to IC50 for human FF2441 cells; assay type: ADME, cell-based, HCT-116; details: HCT116 cells and FF2441 cells; method in brief: as §1
[5] = test system: SW480; experiment: Antitumor activity against human SW480 cells after 72 hrs by MTS assay; assay type: functional, cell-based; details: SW480, 72 h; method in brief: as §2
[6] = test system: Caco-2; experiment: Selectivity ratio of IC50 for human Caco-2 cells to IC50 for human FF2441 cells; method in brief: as §1
[7] = test system: HT-29; experiment: Selectivity ratio of IC50 for human HT-29 cells to IC50 for human FF2441 cells; method in brief: as §1
[8] = test system: HT-1080; experiment: Antitumor activity against human HT1080 cells after 24 hrs by MTS assay; assay type: functional, cell-based; details: HT-1080, 24 h
Method in brief: (§3)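 Cells plated at 5×10^3 per well for 24 h, then treated with PBS vehicle or increasing concentrations (10–100 μM or 1–40 μM). Viable cells measured by MTS as percent of PBS control. IC50 from dose-response curves. Normal FF2441 fibroblasts run alongside. Lines grown in DMEM/10% FBS, except WM115 in Tu2% medium without calcium chloride, with 2% heat-treated FBS.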

[9] = test system: HT-29; experiment: Antitumor activity against human HT-29 cells after 72 hrs by MTS assay; assay type: functional, cell-based; details: HT-29, 72 h; method in brief: as §2
[10] = test system: A549; experiment: Antitumor activity against human A549 cells after 24 hrs by MTS assay; assay type: functional, cell-based; details: A549, 24 h; method in brief: as §3
[11] = test system: Cancer cell lines; experiment: Inhibition of PI3K in human colon cancer cells assessed as decrease in pAKT level at 2 to 6 uM by Western blot analysis; assay type: cell-based
Method in brief: (§4)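 Lysates in HEPES pH 7.5/NaCl/EDTA/Triton X-100 buffer with phosphatase and protease inhibitors, cleared at ≥10,000×g for 10 min at 4°C. BCA-quantified, 30 μg per lane. SDS gel, PVDF transfer, probed for PRAS40, phospho-PRAS40, Akt3, phospho-Akt Ser473, p27, cleaved PARP, cyclin D1 and Erk. HRP secondaries, ECL detection.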

[12] = test system: Cancer cell lines; experiment: Inhibition of PI3K in human colon cancer cells assessed as decrease in pPRAS40 level at 2 to 6 uM by Western blot analysis; assay type: cell-based; method in brief: as §4
[13] = test system: Cancer cell lines; experiment: Inhibition of PI3K in human colon cancer cells assessed as decrease in AKT2 level at 2 to 6 uM by Western blot analysis; assay type: cell-based
[14] = test system: MDA-MB-231; experiment: Antitumor activity against human MDA-MB-231 cells after 24 hrs by MTS assay; assay type: functional, cell-based; details: MDA-MB-231, 24 h; method in brief: as §3
[15] = test system: OVCAR-3; experiment: Antitumor activity against human OVCAR-3 cells after 24 hrs by MTS assay; assay type: functional, cell-based; details: OVCAR-3, 24 h; method in brief: as §3
[16] = test system: WM-115; experiment: Antitumor activity against human WM115 cells after 24 hrs by MTS assay; assay type: functional, cell-based; details: WM-115, 24 h; method in brief: as §3
[17] = test system: Cancer cell lines; experiment: Inhibition of PI3K in human colon cancer cells assessed as increase in p27 level at 2 to 6 uM by Western blot analysis; assay type: cell-based; method in brief: as §4
[18] = target: Nitric oxide synthase, inducible (Homo sapiens) (UniProt P35228); experiment: Inhibition of iNOS in human Caco-2 cells assessed as reduction of total nitrite production at 2 uM after 72 hrs by colorimetric assay relative to control; assay type: cell-based
Nitric oxide synthase, inducible (Homo sapiens), sequence (P35228 whole entry): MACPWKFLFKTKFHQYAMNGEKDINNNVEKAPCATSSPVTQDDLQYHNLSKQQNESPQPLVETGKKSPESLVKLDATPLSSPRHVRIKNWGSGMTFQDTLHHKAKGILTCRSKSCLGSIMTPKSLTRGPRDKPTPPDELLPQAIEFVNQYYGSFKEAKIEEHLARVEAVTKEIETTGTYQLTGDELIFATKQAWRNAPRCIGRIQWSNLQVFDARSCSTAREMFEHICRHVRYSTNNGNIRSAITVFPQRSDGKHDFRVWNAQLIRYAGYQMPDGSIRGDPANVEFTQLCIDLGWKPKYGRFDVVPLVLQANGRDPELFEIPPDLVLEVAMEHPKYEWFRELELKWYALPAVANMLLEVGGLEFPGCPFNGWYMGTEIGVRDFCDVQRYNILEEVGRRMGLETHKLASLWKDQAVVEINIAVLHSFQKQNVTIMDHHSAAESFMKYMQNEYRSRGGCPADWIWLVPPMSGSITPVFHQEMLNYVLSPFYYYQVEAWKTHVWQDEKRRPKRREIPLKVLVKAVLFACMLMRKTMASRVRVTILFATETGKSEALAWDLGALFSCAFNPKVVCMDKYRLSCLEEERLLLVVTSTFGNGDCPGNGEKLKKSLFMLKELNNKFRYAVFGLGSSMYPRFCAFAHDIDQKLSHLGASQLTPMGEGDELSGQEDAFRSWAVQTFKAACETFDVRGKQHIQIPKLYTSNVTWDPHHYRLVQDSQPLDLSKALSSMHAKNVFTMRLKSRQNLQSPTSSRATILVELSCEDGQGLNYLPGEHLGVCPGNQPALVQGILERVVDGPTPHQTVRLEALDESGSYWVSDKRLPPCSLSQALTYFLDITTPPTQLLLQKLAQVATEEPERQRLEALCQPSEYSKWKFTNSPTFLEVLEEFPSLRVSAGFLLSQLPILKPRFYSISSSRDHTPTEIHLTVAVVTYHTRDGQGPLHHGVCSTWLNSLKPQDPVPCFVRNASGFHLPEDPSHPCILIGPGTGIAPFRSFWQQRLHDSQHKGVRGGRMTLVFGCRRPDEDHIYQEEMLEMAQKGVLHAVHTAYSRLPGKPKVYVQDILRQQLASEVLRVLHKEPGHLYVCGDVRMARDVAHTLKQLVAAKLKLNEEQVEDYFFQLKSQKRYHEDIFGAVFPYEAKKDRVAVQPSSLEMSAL
Method in brief: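 Caco-2 cells (1×10^6) in Advanced DMEM/10% heat-treated FBS for 12 h, then conditioned in phenol-red-free DMEM/0.5% FBS. Treated 72 h in the same medium, PBS control. Supernatant cleared at 500×g, incubated 2 h with nitrate reductase and cofactors, then Griess reagents I and II. A540 read against a nitrate standard curve (5–35 μM). One-way ANOVA.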

[19] = test system: Cancer cell lines; experiment: Inhibition of PI3K in human colon cancer cells assessed as increase in cleaved PARP level at 2 to 6 uM by Western blot analysis; assay type: cell-based; method in brief: as §4
[20] = test system: PC-3; experiment: Antitumor activity against human PC3 cells after 24 hrs by MTS assay; assay type: functional, cell-based; details: PC-3, 24 h; method in brief: as §3
[21] = test system: Cancer cell lines; experiment: Inhibition of MAPK in human colon cancer cells assessed as decrease in AKT2 level at 2 to 6 uM by Western blot analysis; assay type: cell-based
[22] = test system: Cancer cell lines; experiment: Inhibition of MAPK in human colon cancer cells assessed as decrease in pPRAS40 level at 2 to 6 uM by Western blot analysis; assay type: cell-based
Method in brief: (§5)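 They were cleared at ≥10,000×g for 10 min at 4°C and assayed by BCA; 30 μg per lane went on NuPAGE gels, then PVDF. Probes: phospho-Akt (Ser473), phospho-PRAS40, cleaved PARP and p27, with HRP secondaries and ECL detection.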

[23] = test system: Cancer cell lines; experiment: Inhibition of MAPK in human colon cancer cells assessed as increase in p27 level at 2 to 6 uM by Western blot analysis; assay type: cell-based; method in brief: as §5
[24] = test system: Cancer cell lines; experiment: Inhibition of MAPK in human colon cancer cells assessed as increase in cleaved PARP level at 2 to 6 uM by Western blot analysis; assay type: cell-based; method in brief: as §5
[25] = test system: Cancer cell lines; experiment: Inhibition of MAPK in human colon cancer cells assessed as decrease in pAKT level at 2 to 6 uM by Western blot analysis; assay type: cell-based; method in brief: as §5

Br.N=C(N)SCCc1ccccc1 [PHENYLETHYLISOTHIOUREAHYDROBROMIDE] gave a Ratio [1] of 2, an IC50 [2] greater than 100 µM and an IC50 [3] greater than 100 µM. For the same compound, the selectivity ratio [4] was 2, the IC50 [5] was greater than 100 µM and the Ratio [6] was 2. The Ratio [7] was 2.

Br.N=C(N)[Se]CCc1ccc(CC[Se]C(=N)N)cc1 showed an IC50 [8] of 3.22 µM, an IC50 [9] of 3.84 µM and a Ratio [1] of 2. For the same compound, the IC50 [10] was 4.17 µM, the inhibition [11] was “Active” and the inhibition [12] was “Active”. For the same compound, the selectivity ratio [4] was 2, the inhibition [13] was “Active” and the IC50 [14] was 6.03 µM. The IC50 [15] was 5.33 µM, the Ratio [6] was 2 and the IC50 [16] was 9.7 µM. The inhibition [17] was “Active”, the inhibition [18] was 25% and the inhibition [19] was “Active”. It also gave a Ratio [7] of 2 and an IC50 [20] of 6.64 µM.

Br.N=C(N)[Se]CCc1ccccc1 showed a Ratio [1] of 2, an IC50 [3] greater than 100 µM and a selectivity ratio [4] of 2. For the same compound, the IC50 [5] was greater than 100 µM, the Ratio [6] was 2 and the Ratio [7] was 2.

Br.Br.N=C(N)SCCc1ccc(CCSC(=N)N)cc1 showed an IC50 [8] greater than 100 µM, a Ratio [1] of 2 and an IC50 [10] greater than 100 µM. The inhibition [21] was “inactive”, the IC50 [2] was 59.4 µM and the IC50 [3] was greater than 100 µM. The selectivity ratio [4] was 2, the IC50 [14] was greater than 100 µM and the IC50 [15] was greater than 100 µM. The inhibition [22] was “inactive”, the Ratio [6] was 2 and the inhibition [23] was “inactive”. The inhibition [24] was “inactive”, the IC50 [16] was greater than 100 µM and the inhibition [25] was “inactive”. The IC50 [20] was greater than 100 µM.
